The list is not random: actives were taken first. Their share in the collection is about 3.9%.
M1 antag = human CHRM1 antagonism; CHO-K1 hM1, Fluo-8 calcium fluorescence, ACh EC80 antagonist; inhibition, % at 3 µM; hit rate 1.3% among 360,000;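 active means percent inhibition above its own plate's cutoff, namely the mean of that plate's compound wells plus 3 SD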;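 further: peak over basal fluorescence ratio during 140 s after agonist addition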
Target sequence (P11229 whole entry, looked up): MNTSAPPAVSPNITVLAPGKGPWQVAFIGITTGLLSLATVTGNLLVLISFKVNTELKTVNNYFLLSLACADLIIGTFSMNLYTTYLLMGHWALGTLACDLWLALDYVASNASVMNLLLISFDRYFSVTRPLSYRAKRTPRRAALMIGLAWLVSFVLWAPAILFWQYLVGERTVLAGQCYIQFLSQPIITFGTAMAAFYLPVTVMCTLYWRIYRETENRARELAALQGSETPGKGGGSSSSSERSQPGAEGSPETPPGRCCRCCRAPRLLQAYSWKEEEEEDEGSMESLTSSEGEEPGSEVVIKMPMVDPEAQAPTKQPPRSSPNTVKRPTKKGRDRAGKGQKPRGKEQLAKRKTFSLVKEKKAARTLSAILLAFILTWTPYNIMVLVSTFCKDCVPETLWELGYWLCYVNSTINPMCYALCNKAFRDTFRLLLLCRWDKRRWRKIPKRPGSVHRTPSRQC
TAAR1 antag = antagonists of human TAAR1; Q96RJ0; CHO RD-HGA16 TAAR1, Fluo-8 calcium fluorescence, antagonist; inhibition, % at 3 µM; hit rate 1.5% among 360,000;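 active means inhibition above a per-plate cutoff, the mean inhibition of test compounds on that plate plus 3 SD, cut at about 49% in these data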
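Test system – hTAAR1-expressing CHO RD-HGA16 cells, Gα16-coupled · Also added – β-PEA at EC80 concentration, post-compound challenge · Compound – 3 µM, single point · Incubation – dye loading 75 min at 37 °C, then 30 min room temperature · Measured by – Fluo-8 intracellular calcium dye fluorescence, real-time kinetic reads · Benchmarks – vehicle and agonist controls · Replicates – singlicate, one well per test compound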
M1 PAM = potentiates human M1 receptor response to acetylcholine | P11229 | activation, % at 3 µM | hit rate 0.088% among 360,000 | CHO-K1 hM1, Fluo-8 calcium fluorescence, ACh EC20; 0% = ACh EC20, 100% = maximal ACh; in the data active means activation above about 19%, passing the limit was not always enough
HTR2A ag = activates the mouse 5-HT2A serotonin receptor; P35363; CHO-K1 mHTR2A beta-arrestin complementation, luminescence; percent of 30 µM serotonin response; activation, % at 7.6 µM; hit rate 0.66% among 360,000;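 active means activation above a run cutoff, the mean activation of all tested compounds plus 3 SD, cut at about 14% in these data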
M1 ag = activates human CHRM1 receptor | P11229 | CHO-K1 hM1, Fluo-8 calcium fluorescence, agonist mode; 0% DMSO, 100% acetylcholine EC100 | activation, % at 3 µM | hit rate 0.33% among 360,000;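 active means activation above the run's mean compound activation plus 3 SD, cut at about 16% in these data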;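 further: peak over basal fluorescence ratio within a 140 s kinetic read after compound addition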
TAAR1 agonist = agonists of human TAAR1; AID 624467; Q96RJ0; CHO RD-HGA16 TAAR1, Fluo-8 calcium fluorescence; vehicle wells 0%, saturating PEA agonist 100%; hit rate 0.99% among 360,000; activation, % at 3 µM;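 active means activation above the mean activation of all test compounds in the run plus 3 SD, cut at about 38% in these data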
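System: CHO-derived RD-HGA16 cells with stable Gα16 and human TAAR1 / Times: 17-24 h plating, Fluo-8 75 min 37 °C, 30 min RT / Technique: calcium-sensitive Fluo-8 signal, excitation 470-495, emission 515-575 nm / Measure: % activation relative to PEA EC100 response / Benchmarks: DMSO and PEA EC100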
TAAR1 ag confirm = confirmation of human TAAR1 agonists | shares compounds with TAAR1 agonist | activation, % at 3 µM | hit rate 82% among 2,400 | AID 651783 | CHO RD-HGA16 TAAR1, Fluo-8 calcium fluorescence; scaled: DMSO 0%, maximal phenethylamine 100%;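 active means activation above a cutoff set at the run's mean compound activation plus 3 SD, cut at about 39% in these data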
Ga16 nonsel ag = counter-screen for TAAR1 agonists: nonselective agonists in parental cells. hit rate 50% among 2,400. shares compounds with TAAR1 agonist. CHO-Ga16 parental, Fluo-8 calcium fluorescence; normalized to maximal ATP response, DMSO zero. activation, % at 3 µM;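 active means activation above the run cutoff, the mean activation over all tested wells plus 3 SD, cut at about 12% in these data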
TAAR1 desens = counter-screen for human TAAR1 agonists: agonists that desensitize TAAR1 | CHO RD-HGA16 hTAAR1, Fluo-8 calcium, beta-PEA response inhibition | inhibition, % at 3 µM | AID 651951 | hit rate 46% among 2,400 | shares compounds with TAAR1 agonist;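 active means inhibition above the run cutoff, the mean inhibition of all test compounds plus 3 SD, cut at about 49% in these data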;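 further: beta-PEA stimulus applied at its EC80; loss of beta-PEA calcium signal after compound pretreatment read as receptor desensitization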
Ga16 nonsel ant = counter-screen for TAAR1 agonists: nonselective Ga16 antagonists. hit rate 39% among 2,400. shares compounds with TAAR1 agonist. AID 651952. CHO-Ga16 ATP-induced calcium, Fluo-8 fluorescence. inhibition, % at 3 µM;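 active means inhibition above the plate's mean compound inhibition plus 3 SD, computed per plate, cut at about 22% in these data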
Large screens that a line does not name were inactive (follow-up assays come after a bar, where shown).

CC1Cc2ccccc2N1C(=O)CN1CCc2ccccc2C1 (configuration not stated)	TAAR1 agonist 71.7 | TAAR1 ag confirm 76.7 | Ga16 nonsel ag inactive | TAAR1 desens inactive | Ga16 nonsel ant inactive
O=C(C(=O)N1CCC(CNC(=O)c2sc3ccccc3c2Cl)CC1)c1cccs1	none (no result: M1 antag, M1 PAM, HTR2A ag, M1 ag)
Cc1ccccc1CCNC(=O)c1ccc(Cl)c(S(=O)(=O)N2CC(C)OC(C)C2)c1 (configuration not stated)	TAAR1 agonist 59 | TAAR1 ag confirm inactive | Ga16 nonsel ag inactive | TAAR1 desens inactive | Ga16 nonsel ant 27
O=[N+]([O-])c1ccc(S(=O)(=O)NCCc2ccncc2)cc1	none
Cc1ccc(Cl)c(NC(=O)COC(=O)CNS(=O)(=O)/C=C/c2ccccc2)c1Cl	TAAR1 agonist 73.1 | TAAR1 ag confirm inactive | Ga16 nonsel ag inactive | TAAR1 desens inactive | Ga16 nonsel ant inactive
COc1ccc(Cc2nnc(NC(=O)c3ccccc3[N+](=O)[O-])s2)cc1	none
COc1cccc(NC(=S)NC(=O)Cc2ccc(Cl)cc2)c1	TAAR1 antag 84, M1 ag 37, TAAR1 agonist 93 | TAAR1 ag confirm 124 | Ga16 nonsel ag 83 | TAAR1 desens 91 | Ga16 nonsel ant 69
N#Cc1c(N)sc2c1CCN(CCc1ccccc1)C2	TAAR1 agonist 79 | TAAR1 ag confirm 84 | Ga16 nonsel ag inactive | TAAR1 desens 64 | Ga16 nonsel ant inactive
CC(=O)N(Cc1ccc(F)cc1)C1=C(NCCc2ccccc2)C(=O)c2ccccc2C1=O	TAAR1 agonist 50 | TAAR1 ag confirm inactive | Ga16 nonsel ag inactive | TAAR1 desens inactive | Ga16 nonsel ant inactive
CCCCCOc1ccc(Br)cc1CSC(=N)N	M1 antag 24.1, TAAR1 antag 92.8, TAAR1 agonist 93.4 | TAAR1 ag confirm 105.6 | Ga16 nonsel ag 60.1 | TAAR1 desens 102.0 | Ga16 nonsel ant 71.5
c1ccc2c(c1)OCC(c1csc3ncnc(N4CCOCC4)c13)O2 (configuration not stated)	none
O=c1c2ccccc2nc2c3ccccc3c(NCCN3CCOCC3)nn12	none (no result: M1 antag, M1 PAM, HTR2A ag, M1 ag)
C[C@H](O)[C@@H]1CN2CCc3c([nH]c4ccccc34)[C@@H]2C[C@@H]1N(C)C(=O)NC1CCCCC1	none
O=S(=O)([O-])CCC[N+]1(CC#Cc2ccccc2)CCCCC1	none
Oc1c(C=Nc2cccc3cccnc23)sc2ccccc12	TAAR1 antag 93.6, TAAR1 agonist 129.5 (no result: M1 antag, M1 PAM, HTR2A ag, M1 ag) | TAAR1 ag confirm 38.9 | Ga16 nonsel ag 68.9 | TAAR1 desens 57.9 | Ga16 nonsel ant 68.8
Cc1ccc(/C(O)=C2\C(=O)C(=O)N(CC(C)O)C2c2ccccn2)cc1 (configuration not stated)	none
O=C(Cn1nnc2ccccc21)N/N=C\c1cccs1	TAAR1 agonist 45 | TAAR1 ag confirm 82 | Ga16 nonsel ag inactive | TAAR1 desens inactive | Ga16 nonsel ant inactive
CN(c1ccccc1)S(=O)(=O)c1cccc(NC(=O)c2ccc(=O)[nH]n2)c1	none
NC(CCc1ccccc1)c1csc(NC(=O)Nc2cccc(C(F)(F)F)c2)n1 (configuration not stated)	TAAR1 agonist 49 | TAAR1 ag confirm 39 | Ga16 nonsel ag 19 | TAAR1 desens inactive | Ga16 nonsel ant 40
CC(C)n1c(CNC(=O)c2ccccc2)nc2ccccc21	none
O=C(Nc1ccccc1)Nc1cc(Cl)cc(Cl)c1	none
Cc1cc(C)c(S(=O)(=O)NCCc2ccccc2)c(C)c1	TAAR1 agonist 46.4 | TAAR1 ag confirm 52.3 | Ga16 nonsel ag inactive | TAAR1 desens inactive | Ga16 nonsel ant inactive
Cc1ccc(-c2nc(CS(=O)(=O)CC(=O)N3CCc4ccccc4C3)c(C)o2)cc1	TAAR1 agonist 66 | TAAR1 ag confirm 82 | Ga16 nonsel ag inactive | TAAR1 desens 64 | Ga16 nonsel ant inactive
C=CCC[C@@H](Cc1ccc(F)cc1)C(=O)OC[C@H](Cc1c[nH]c2ccccc12)NC(=O)[C@@H](CC=C)CC(=O)NCCO	TAAR1 antag 80, TAAR1 agonist 74 | TAAR1 ag confirm 52 | Ga16 nonsel ag 30 | TAAR1 desens 76 | Ga16 nonsel ant 51
O=c1[nH]ncc2c3ccccc3n(Cc3cccc(Cl)c3)c12	TAAR1 agonist 54 | TAAR1 ag confirm inactive | Ga16 nonsel ag inactive | TAAR1 desens inactive | Ga16 nonsel ant inactive
Cc1ccc(C)c(S(=O)(=O)N2CCN(C(=O)c3ccc(OCc4c(C)noc4C)cc3)CC2)c1	none
CCOC(=O)C(NC(=O)CC)(N1CCc2ccccc2C1)C(F)(F)F (configuration not stated)	TAAR1 antag 95.6, TAAR1 agonist 92.6 | TAAR1 ag confirm 111.0 | Ga16 nonsel ag inactive | TAAR1 desens 97.9 | Ga16 nonsel ant inactive
O=C(NNC(=O)C1CCCC1)c1cc([N+](=O)[O-])cc([N+](=O)[O-])c1	none
NC(Cc1ccc(C(F)(F)F)cc1)c1csc(NC(=O)Nc2ccccc2)n1 (configuration not stated)	TAAR1 agonist 50 | TAAR1 ag confirm 61 | Ga16 nonsel ag 40 | TAAR1 desens 63 | Ga16 nonsel ant 53
NC(Cc1ccc(C(F)(F)F)cc1)c1csc(Nc2nncc3ccccc23)n1 (configuration not stated)	TAAR1 agonist 55 | TAAR1 ag confirm 140 | Ga16 nonsel ag 58 | TAAR1 desens 106 | Ga16 nonsel ant 69
CC(C)(C)[C@@H]1CCC(=O)N(CC[C@H](Sc2ccccc2)c2ccccc2)CC1	none
Cc1ccccc1NS(=O)(=O)c1ccc(C(=O)NCCCN2CCCC2=O)cc1	none

Source: PubChem BioAssay (The Scripps Research Institute Molecular Screening Center)
